# What was measured:
# [1] = test system: U2OS; assay: Multiplex assay against U2OS; assay type: toxicity, cell-based; conditions: human
# Outline: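 Cells stained live at seeding with Hoechst33342, BioTracker Green Microtubule Cytoskeleton Dye, MitoTracker Red and Annexin V Alexa Fluor 680 were imaged on a CQ1 microscope at 37°C and 5% CO2 after compound addition. Their classification by CellPathfinder machine-learning gating ran from Hoechst high-intensity objects versus normal cells, to healthy, pyknosed or fragmented nuclei among normal cells, to mitotic or apoptotic among pyknosed cells. Tubulin, mitochondrial-mass and membrane-permeability phenotypes are per cents of healthy-nucleus cells.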
# [2] = test system: HEK-293T; assay: Incucyte cell viability with HEK293T; assay type: toxicity, cell-based; conditions: human, 10 µM, compound concentration 10 uM; also: filed as whole numbers so only -1 and 0 and 1 occur
# [3] = 12 h, 1 µM, compound concentration 1 uM, replicate 1
# [4] = 12 h, 1 µM, compound concentration 1 uM, replicate 2
# [5] = 12 h, 10 µM, compound concentration 10 uM, replicate 1
# [6] = 12 h, 10 µM, compound concentration 10 uM, replicate 2
# [7] = 24 h, 1 µM, compound concentration 1 uM, replicate 1
# [8] = 24 h, 1 µM, compound concentration 1 uM, replicate 2
# [9] = 24 h, 10 µM, compound concentration 10 uM, replicate 1
# [10] = 24 h, 10 µM, compound concentration 10 uM, replicate 2
# [11] = 48 h, 1 µM, compound concentration 1 uM, replicate 1
# [12] = 48 h, 1 µM, compound concentration 1 uM, replicate 2
# [13] = 48 h, 10 µM, compound concentration 10 uM, replicate 1
# [14] = 48 h, 10 µM, compound concentration 10 uM, replicate 2
smiles,measurement,setting,value
CC(C)c1cc(Nc2nc(N3CCC[C@H](N)C3)ncc2C(N)=O)cc(C(C)C)n1,Population Apoptotic (%),[1]; [3],51%
same,Population Fragmented Nuclei (%),[1]; [3],8%
same,Population Healthy Nuclei (%),[1]; [3],67%
same,Population Hoechst High Intensity Objects (%),[1]; [3],5%
same,Population Membrane Permeable-Phenotype (%),[1]; [3],22%
same,Population Mitochondria Different-Phenotype (%),[1]; [3],89%
same,Population Mitotic Cells (%),[1]; [3],48%
same,Population Normal (%),[1]; [3],94%
same,Population Pyknosed Nuclei (%),[1]; [3],23%
same,Population Tubulin-Different-Phenotype (%),[1]; [3],100%
same,Total Cell Count,[1]; [3],201
same,Population Apoptotic (%),[1]; [4],44%
same,Population Fragmented Nuclei (%),[1]; [4],12%
same,Population Healthy Nuclei (%),[1]; [4],75%
same,Population Hoechst High Intensity Objects (%),[1]; [4],9%
same,Population Membrane Permeable-Phenotype (%),[1]; [4],16%
same,Population Mitochondria Different-Phenotype (%),[1]; [4],92%
same,Population Mitotic Cells (%),[1]; [4],55%
same,Population Normal (%),[1]; [4],90%
same,Population Pyknosed Nuclei (%),[1]; [4],12%
same,Population Tubulin-Different-Phenotype (%),[1]; [4],96%
same,Total Cell Count,[1]; [4],82
same,Population Apoptotic (%),[1]; [5],64%
same,Population Fragmented Nuclei (%),[1]; [5],23%
same,Population Healthy Nuclei (%),[1]; [5],39%
same,Population Hoechst High Intensity Objects (%),[1]; [5],4%
same,Population Membrane Permeable-Phenotype (%),[1]; [5],88%
same,Population Mitochondria Different-Phenotype (%),[1]; [5],98%
same,Population Mitotic Cells (%),[1]; [5],35%
same,Population Normal (%),[1]; [5],95%
same,Population Pyknosed Nuclei (%),[1]; [5],37%
same,Total Cell Count,[1]; [5],161
same,Population Apoptotic (%),[1]; [6],65%
same,Population Fragmented Nuclei (%),[1]; [6],19%
same,Population Healthy Nuclei (%),[1]; [6],31%
same,Population Hoechst High Intensity Objects (%),[1]; [6],14%
same,Population Membrane Permeable-Phenotype (%),[1]; [6],100%
same,Population Mitochondria Different-Phenotype (%),[1]; [6],93%
same,Population Mitotic Cells (%),[1]; [6],34%
same,Population Normal (%),[1]; [6],85%
same,Population Pyknosed Nuclei (%),[1]; [6],48%
same,Population Tubulin-Different-Phenotype (%),[1]; [6],100%
same,Total Cell Count,[1]; [6],55
same,Population Apoptotic (%),[1]; [7],57%
same,Population Fragmented Nuclei (%),[1]; [7],9%
same,Population Healthy Nuclei (%),[1]; [7],61%
same,Population Hoechst High Intensity Objects (%),[1]; [7],6%
same,Population Membrane Permeable-Phenotype (%),[1]; [7],22%
same,Population Mitochondria Different-Phenotype (%),[1]; [7],90%
same,Population Mitotic Cells (%),[1]; [7],42%
same,Population Normal (%),[1]; [7],93%
same,Population Pyknosed Nuclei (%),[1]; [7],29%
same,Population Tubulin-Different-Phenotype (%),[1]; [7],98%
same,Total Cell Count,[1]; [7],206
same,Population Apoptotic (%),[1]; [8],26%
same,Population Fragmented Nuclei (%),[1]; [8],10%
same,Population Healthy Nuclei (%),[1]; [8],68%
same,Population Hoechst High Intensity Objects (%),[1]; [8],5%
same,Population Membrane Permeable-Phenotype (%),[1]; [8],30%
same,Population Mitochondria Different-Phenotype (%),[1]; [8],96%
same,Population Mitotic Cells (%),[1]; [8],73%
same,Population Normal (%),[1]; [8],94%
same,Population Pyknosed Nuclei (%),[1]; [8],20%
same,Population Tubulin-Different-Phenotype (%),[1]; [8],94%
same,Total Cell Count,[1]; [8],77
same,Population Apoptotic (%),[1]; [9],74%
same,Population Fragmented Nuclei (%),[1]; [9],32%
same,Population Hoechst High Intensity Objects (%),[1]; [9],9%
same,Population Membrane Permeable-Phenotype (%),[1]; [9],97%
same,Population Mitochondria Different-Phenotype (%),[1]; [9],100%
same,Population Mitotic Cells (%),[1]; [9],25%
same,Population Normal (%),[1]; [9],90%
same,Population Pyknosed Nuclei (%),[1]; [9],44%
same,Population Tubulin-Different-Phenotype (%),[1]; [9],97%
same,Total Cell Count,[1]; [9],167
same,Population Apoptotic (%),[1]; [10],84%
same,Population Fragmented Nuclei (%),[1]; [10],23%
same,Population Healthy Nuclei (%),[1]; [10],23%
same,Population Hoechst High Intensity Objects (%),[1]; [10],17%
same,Population Membrane Permeable-Phenotype (%),[1]; [10],100%
same,Population Mitochondria Different-Phenotype (%),[1]; [10],90%
same,Population Mitotic Cells (%),[1]; [10],16%
same,Population Normal (%),[1]; [10],82%
same,Population Pyknosed Nuclei (%),[1]; [10],53%
same,Population Tubulin-Different-Phenotype (%),[1]; [10],100%
same,Total Cell Count,[1]; [10],57
same,Population Apoptotic (%),[1]; [11],54%
same,Population Fragmented Nuclei (%),[1]; [11],17%
same,Population Healthy Nuclei (%),[1]; [11],45%
same,Population Hoechst High Intensity Objects (%),[1]; [11],7%
same,Population Membrane Permeable-Phenotype (%),[1]; [11],26%
same,Population Mitochondria Different-Phenotype (%),[1]; [11],83%
same,Population Mitotic Cells (%),[1]; [11],45%
same,Population Normal (%),[1]; [11],92%
same,Population Pyknosed Nuclei (%),[1]; [11],37%
same,Population Tubulin-Different-Phenotype (%),[1]; [11],94%
same,Total Cell Count,[1]; [11],249
same,Population Apoptotic (%),[1]; [12],52%
same,Population Fragmented Nuclei (%),[1]; [12],14%
same,Population Healthy Nuclei (%),[1]; [12],60%
same,Population Hoechst High Intensity Objects (%),[1]; [12],3%
same,Population Membrane Permeable-Phenotype (%),[1]; [12],46%
same,Population Mitochondria Different-Phenotype (%),[1]; [12],88%
same,Population Mitotic Cells (%),[1]; [12],47%
same,Population Normal (%),[1]; [12],96%
same,Population Pyknosed Nuclei (%),[1]; [12],25%
same,Population Tubulin-Different-Phenotype (%),[1]; [12],96%
same,Total Cell Count,[1]; [12],86
same,Population Apoptotic (%),[1]; [13],89%
same,Population Fragmented Nuclei (%),[1]; [13],36%
same,Population Healthy Nuclei (%),[1]; [13],5%
same,Population Hoechst High Intensity Objects (%),[1]; [13],15%
same,Population Membrane Permeable-Phenotype (%),[1]; [13],100%
same,Population Mitochondria Different-Phenotype (%),[1]; [13],100%
same,Population Mitotic Cells (%),[1]; [13],10%
same,Population Normal (%),[1]; [13],84%
same,Population Pyknosed Nuclei (%),[1]; [13],58%
same,Population Tubulin-Different-Phenotype (%),[1]; [13],100%
same,Total Cell Count,[1]; [13],155
same,Population Apoptotic (%),[1]; [14],95%
same,Population Fragmented Nuclei (%),[1]; [14],34%
same,Population Healthy Nuclei (%),[1]; [14],9%
same,Population Hoechst High Intensity Objects (%),[1]; [14],26%
same,Population Mitotic Cells (%),[1]; [14],4%
same,Population Normal (%),[1]; [14],73%
same,Population Pyknosed Nuclei (%),[1]; [14],56%
same,Total Cell Count,[1]; [14],56
same,Growth Rate,"[2]; 6 h, replicate number 1, timepoint 6 hours",0
same,Growth Rate,"[2]; 12 h, replicate number 1, timepoint 12 hours",0
same,Growth Rate,"[2]; 18 h, replicate number 1, timepoint 18 hours",0
same,Growth Rate,"[2]; 24 h, replicate number 1, timepoint 24 hours",0

# Reference: ChEMBL document CHEMBL4689842, “EUbOPEN Chemogenomics Library wave 1” (2021)
